Laboratory results taken from ChEMBL document CHEMBL4689842, “EUbOPEN Chemogenomics Library wave 1” (2021).

Assays:
Assay type in all cases: toxicity, cell-based
[1] = tested on: Fibroblast; assay: Multiplex assay against human fibroblast
Summary of the method: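 Imaging took place on a CQ1 microscope at 37°C and 5% CO2 once compound had been added to live cells stained at seeding with Hoechst33342, BioTracker Green Microtubule Cytoskeleton Dye, MitoTracker Red and Annexin V Alexa Fluor 680. CellPathfinder machine-learning gating classed cells as Hoechst high-intensity objects or normal cells, classed normal cells as having healthy, pyknosed or fragmented nuclei, and classed pyknosed cells as mitotic or apoptotic. Tubulin, mitochondrial-mass and membrane-permeability phenotypes are per cents of the healthy-nucleus cells.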

[2] = tested on: HEK-293T; assay: Incucyte cell viability with HEK293T; conditions: human, 10 µM, compound concentration 10 uM; note: filed as whole numbers so only -1 and 0 and 1 occur
[3] = tested on: U2OS; assay: Incucyte cell viability with U2OS; conditions: human, 10 µM, compound concentration 10 uM; note: filed as whole numbers so only -1 and 0 and 1 occur
[4] = 12 h, 1 µM, compound concentration 1 uM, replicate 1
[5] = 12 h, 1 µM, compound concentration 1 uM, replicate 2
[6] = 12 h, 10 µM, compound concentration 10 uM, replicate 1
[7] = 12 h, 10 µM, compound concentration 10 uM, replicate 2
[8] = 24 h, 1 µM, compound concentration 1 uM, replicate 1
[9] = 24 h, 1 µM, compound concentration 1 uM, replicate 2
[10] = 24 h, 10 µM, compound concentration 10 uM, replicate 1
[11] = 24 h, 10 µM, compound concentration 10 uM, replicate 2
[12] = 48 h, 1 µM, compound concentration 1 uM, replicate 1
[13] = 48 h, 1 µM, compound concentration 1 uM, replicate 2
[14] = 48 h, 10 µM, compound concentration 10 uM, replicate 1
[15] = 48 h, 10 µM, compound concentration 10 uM, replicate 2
[16] = 0 h, replicate number 1, timepoint 0 hours
[17] = 12 h, replicate number 1, timepoint 12 hours
[18] = 18 h, replicate number 1, timepoint 18 hours
[19] = 24 h, replicate number 1, timepoint 24 hours

## CCc1cc2c(cc1CC)CC(NC[C@H](O)c1ccc(O)c3[nH]c(=O)ccc13)C2 [INDACATEROL]
[1]; [4]
  Population Apoptotic (%): 57%
  Population Fragmented Nuclei (%): 22%
  Population Healthy Nuclei (%): 53%
  Population Hoechst High Intensity Objects (%): 9%
  Population Membrane Permeable-Phenotype (%): 21%
  Population Mitochondria Different-Phenotype (%): 10%
  Population Mitotic Cells (%): 42%
  Population Normal (%): 90%
  Population Pyknosed Nuclei (%): 23%
  Population Tubulin-Different-Phenotype (%): 35%
  Total Cell Count: 187
[1]; [5]
  Population Apoptotic (%): 33%
  Population Fragmented Nuclei (%): 3%
  Population Healthy Nuclei (%): 92%
  Population Hoechst High Intensity Objects (%): 7%
  Population Membrane Permeable-Phenotype (%): 1%
  Population Mitochondria Different-Phenotype (%): 11%
  Population Mitotic Cells (%): 66%
  Population Normal (%): 92%
  Population Pyknosed Nuclei (%): 4%
  Population Tubulin-Different-Phenotype (%): 14%
  Total Cell Count: 71
[1]; [6]
  Population Apoptotic (%): 71%
  Population Fragmented Nuclei (%): 35%
  Population Healthy Nuclei (%): 45%
  Population Hoechst High Intensity Objects (%): 22%
  Population Membrane Permeable-Phenotype (%): 1%
  Population Mitochondria Different-Phenotype (%): 43%
  Population Mitotic Cells (%): 28%
  Population Normal (%): 77%
  Population Pyknosed Nuclei (%): 19%
  Population Tubulin-Different-Phenotype (%): 74%
  Total Cell Count: 230
[1]; [7]
  Population Apoptotic (%): 68%
  Population Fragmented Nuclei (%): 15%
  Population Healthy Nuclei (%): 64%
  Population Hoechst High Intensity Objects (%): 6%
  Population Membrane Permeable-Phenotype (%): 23%
  Population Mitochondria Different-Phenotype (%): 98%
  Population Mitotic Cells (%): 31%
  Population Normal (%): 93%
  Population Tubulin-Different-Phenotype (%): 88%
  Total Cell Count: 71
[1]; [8]
  Population Apoptotic (%): 69%
  Population Fragmented Nuclei (%): 23%
  Population Healthy Nuclei (%): 62%
  Population Hoechst High Intensity Objects (%): 10%
  Population Membrane Permeable-Phenotype (%): 18%
  Population Mitochondria Different-Phenotype (%): 5%
  Population Mitotic Cells (%): 30%
  Population Normal (%): 89%
  Population Pyknosed Nuclei (%): 13%
  Population Tubulin-Different-Phenotype (%): 36%
  Total Cell Count: 184
[1]; [9]
  Population Apoptotic (%): 14%
  Population Fragmented Nuclei (%): 4%
  Population Healthy Nuclei (%): 86%
  Population Hoechst High Intensity Objects (%): 3%
  Population Membrane Permeable-Phenotype (%): 0%
  Population Mitochondria Different-Phenotype (%): 10%
  Population Mitotic Cells (%): 85%
  Population Normal (%): 96%
  Population Pyknosed Nuclei (%): 9%
  Population Tubulin-Different-Phenotype (%): 12%
  Total Cell Count: 73
[1]; [10]
  Population Apoptotic (%): 71%
  Population Fragmented Nuclei (%): 30%
  Population Healthy Nuclei (%): 49%
  Population Hoechst High Intensity Objects (%): 33%
  Population Membrane Permeable-Phenotype (%): 5%
  Population Mitochondria Different-Phenotype (%): 55%
  Population Mitotic Cells (%): 28%
  Population Normal (%): 66%
  Population Pyknosed Nuclei (%): 19%
  Population Tubulin-Different-Phenotype (%): 77%
  Total Cell Count: 243
[1]; [11]
  Population Apoptotic (%): 89%
  Population Fragmented Nuclei (%): 11%
  Population Healthy Nuclei (%): 67%
  Population Hoechst High Intensity Objects (%): 6%
  Population Membrane Permeable-Phenotype (%): 59%
  Population Mitochondria Different-Phenotype (%): 100%
  Population Mitotic Cells (%): 10%
  Population Normal (%): 93%
  Population Pyknosed Nuclei (%): 20%
  Population Tubulin-Different-Phenotype (%): 86%
  Total Cell Count: 78
[1]; [12]
  Population Apoptotic (%): 30%
  Population Fragmented Nuclei (%): 29%
  Population Healthy Nuclei (%): 64%
  Population Hoechst High Intensity Objects (%): 10%
  Population Membrane Permeable-Phenotype (%): 20%
  Population Mitochondria Different-Phenotype (%): 0%
  Population Mitotic Cells (%): 69%
  Population Normal (%): 89%
  Population Pyknosed Nuclei (%): 6%
  Population Tubulin-Different-Phenotype (%): 20%
  Total Cell Count: 222
[1]; [13]
  Population Apoptotic (%): 100%
  Population Fragmented Nuclei (%): 37%
  Population Healthy Nuclei (%): 60%
  Population Hoechst High Intensity Objects (%): 15%
  Population Membrane Permeable-Phenotype (%): 7%
  Population Mitochondria Different-Phenotype (%): 4%
  Population Mitotic Cells (%): 0%
  Population Normal (%): 84%
  Population Pyknosed Nuclei (%): 1%
  Population Tubulin-Different-Phenotype (%): 35%
  Total Cell Count: 82
[1]; [14]
  Population Apoptotic (%): 70%
  Population Fragmented Nuclei (%): 38%
  Population Healthy Nuclei (%): 46%
  Population Hoechst High Intensity Objects (%): 51%
  Population Membrane Permeable-Phenotype (%): 1%
  Population Mitochondria Different-Phenotype (%): 54%
  Population Mitotic Cells (%): 29%
  Population Normal (%): 48%
  Population Pyknosed Nuclei (%): 14%
  Population Tubulin-Different-Phenotype (%): 67%
  Total Cell Count: 237
[1]; [15]
  Population Apoptotic (%): 66%
  Population Fragmented Nuclei (%): 52%
  Population Healthy Nuclei (%): 44%
  Population Hoechst High Intensity Objects (%): 37%
  Population Membrane Permeable-Phenotype (%): 0%
  Population Mitochondria Different-Phenotype (%): 28%
  Population Mitotic Cells (%): 33%
  Population Normal (%): 62%
  Population Pyknosed Nuclei (%): 3%
  Population Tubulin-Different-Phenotype (%): 61%
  Total Cell Count: 465
[2]; [16]
  Growth Rate: 0
[2]; 6 h, replicate number 1, timepoint 6 hours
  Growth Rate: 0
[2]; [17]
  Growth Rate: 0
[2]; [18]
  Growth Rate: 0
[2]; [19]
  Growth Rate: 0
[3]; [16]
  Growth Rate: 1
[3]; 6 h, replicate number 2, timepoint 6 hours
  Growth Rate: 1
[3]; [17]
  Growth Rate: 1
[3]; 12 h, replicate number 2, timepoint 12 hours
  Growth Rate: 0
[3]; [18]
  Growth Rate: 0
[3]; [19]
  Growth Rate: 0
